PMC6299372 (International Journal of Biological Sciences, 2018)

Assays:
[1] = target: T1, MsepCSP5 (Mythimna separata, UniProt A0A5H2NAD7); experiment: Fluorescence competitive binding assay with the probe 1-NPN; conditions: for IC50: displacement of 1-NPN from MsepCSP5; for Ki: Ki = IC50/(1+[1-NPN]/K1-NPN); for Kd: dissociation constant (Kd) of MsepCSP5/1-NPN complex, Scatchard plot
T1 sequence (A0A5H2NAD7 1-127): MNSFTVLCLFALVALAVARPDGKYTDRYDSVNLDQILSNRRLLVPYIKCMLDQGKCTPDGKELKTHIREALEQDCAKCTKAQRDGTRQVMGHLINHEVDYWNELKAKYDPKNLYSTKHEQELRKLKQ
In short: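 Recombinant MsepCSP5 was expressed in E. coli BL21(DE3) as inclusion bodies, refolded, Ni-affinity purified, and His-tag cleaved with enterokinase, then dialyzed into Tris-HCl at pH 5.0 or 7.4. Protein at 2 μM in 30 mM Tris-HCl was titrated with 1-NPN (0–20 μM final). Ex 337 nm, Em 360–600 nm, 25°C. Ligand stocks were in methanol. Kd came from Scatchard plots, and Ki from IC50 corrected for 1-NPN. Three independent replicates.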

[2] = tested on: M. separata; experiment: Post-RNAi Y-tube olfactometer bioassay; type: in vivo, Mythimna separata; conditions: 72 h old moths of both sexes, after RNAi
In short: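 Seven-day-old pupae were injected with dsMsepCSP5 (1 µl of 2.5 µg µL-1) into abdominal segments 3–4. Non-injected and dsGFP-injected pupae served as controls. Pupae were held at 25±1°C and 70±5% RH until eclosion. 72 h-old moths of both sexes were tested in the same Y-tube assay (two volatiles, 10 µl vs liquid paraffin, 10 min per moth). 30 females and 30 males per volatile.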

[3] = tested on: M. separata; experiment: Y-tube olfactometer behavioral bioassay; type: in vivo, Mythimna separata; conditions: for males attracted to / preferring the volatile: male moths; for males attracted to / preferring the volatile / females attracted to / preferring the volatile: volatile vs liquid paraffin control, 10 µl volatile; for behavioral response of M. separata to the volatile (in words): male and female moths; for females attracted to / preferring the volatile: female moths
In short: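 Y-tube olfactometer with arms 3.0 cm × 26 cm, charcoal-filtered humidified air at 6.0 L min-1. 10 µl volatile on 10×10 mm filter paper was set against a liquid paraffin control. Three-day-old moths were isolated about 30 min beforehand, and separate olfactometers were used per sex. Each moth had 10 min to respond. Tests ran in the dark under orange light, 1–2 h after sunset, at 25±1°C and 70±5% RH. 30 females and 30 males per volatile.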

Row | Compound | IC50 ([1]; IC50, pH 5.0) | IC50 ([1]; IC50, pH 7.4) | Ki ([1]; Ki, pH 5.0) | Ki ([1]; Ki, pH 7.4) | binding affinity to MsepCSP5 (in words) ([1]; pH 5.0) | further results
1 | C=CC(C)(O)CCC=C(C)CCC=C(C)C (mixture of isomers) [Nerolidol] | 13 µM | 18.3 µM | 6.2 µM | 7.23 µM | high binding affinity | 
2 | c1ccc(Nc2cccc3ccccc23)cc1 [1-NPN, N-phenyl-1-naphthylamine, reference compound] |  |  |  |  |  | Kd ([1]; pH 5.0): 2.91 µM; Kd ([1]; pH 7.4): 3.65 µM
3 | C=CC(O)CCCCC (stereo not shown) [1-Octen-3-ol] | 9.13 µM | 16.2 µM | 4.36 µM | 6.43 µM | high binding affinity | preference of dsMsepCSP5-treated moths for the volatile (in words) [2]: non-significant preference
4 | CCCCCC(C)O (stereo not shown) [2-Heptanol] | 7.95 µM | 63 µM | 3.8 µM | 24.9 µM | high binding affinity | males attracted to / preferring the volatile [3]: 80%
5 | CCCCCCCCCC(C)=O [2-Undecanone] | 5.15 µM | 21.6 µM | 2.46 µM | 8.56 µM |  | behavioral response of M. separata to the volatile (in words) [3]: no obvious preference
6 | CCCCCCCCCCCC(C)=O [2Tridecanone] | 10.4 µM | 13.9 µM | 4.95 µM | 5.51 µM |  | 
7 | CCC(O)CC [3-Pentanol] | 14 µM | 29.8 µM | 6.71 µM | 11.8 µM | high binding affinity | females attracted to / preferring the volatile [3]: 80%; preference of dsMsepCSP5-treated moths for the volatile (in words) [2]: non-significant preference
8 | Cc1ccc(C(C)C)cc1 [4-lsopropyltoluene] |  |  |  |  |  | Ki ([1]; pH 5.0): 14.4 µM; IC50 ([1]; pH 5.0): 30.2 µM; Ki ([1]; pH 7.4): 20.7 µM; IC50 ([1]; pH 7.4): 52.3 µM
9 | CC1=CC[C@@](O)(C(C)C)CC1 [(-)-Terpinen-4-ol] |  |  |  |  |  | Ki ([1]; pH 5.0): 4.33 µM; IC50 ([1]; pH 5.0): 9.07 µM; Ki ([1]; pH 7.4): 13.6 µM; IC50 ([1]; pH 7.4): 34.4 µM
10 | CC/C=C\CCO [Cis-3-hexen-1-ol] | 727 µM | 227 µM | 347 µM | 89.7 µM |  | 
11 | CC/C=C\CCOC(C)=O [Cis-3-hexenyl acetate] | 13 µM | 32.4 µM | 6.22 µM | 12.8 µM |  | 
12 | OC1CCCCC1 [Cyclohexanol] | 71.5 µM | 136 µM | 34.2 µM | 54 µM |  | 
13 | CCCCCCCCCCCC=O [Dodecyl aldehyde] |  |  |  |  | high binding | Ki ([1]; pH 5.0): 7.17 µM; IC50 ([1]; pH 5.0): 15 µM; Ki ([1]; pH 7.4): 6.86 µM; IC50 ([1]; pH 7.4): 17.3 µM
14 | CCCCCCCCCCCCCCCCCCCC [Eicosane] | 15.2 µM | 47.8 µM | 7.25 µM | 18.9 µM |  | 
15 | CCOC(C)=O [Ethylacetate] | 8.84 µM | 19.4 µM | 4.22 µM | 7.67 µM |  | 
16 | CC12CCC(CC1)C(C)(C)O2 [Eucalyptol] | 9.31 µM | 14.6 µM | 4.45 µM | 5.79 µM | high binding affinity | 
17 | CCCCCCCCCCCCCCCC [Hexadecane] | 74.3 µM | 58.3 µM | 35.5 µM | 23.1 µM |  | 

Row | Compound | IC50 ([1]; IC50, pH 5.0) | IC50 ([1]; IC50, pH 7.4) | Ki ([1]; Ki, pH 5.0) | Ki ([1]; Ki, pH 7.4) | binding affinity to MsepCSP5 (in words) ([1]; pH 5.0) | further results
18 | CCCCCC=O [Hexanal] | 9.28 µM | 21.4 µM | 4.43 µM | 8.46 µM | high binding | 
19 | CCCCCC [Hexane] | 18.6 µM | 14.9 µM | 8.9 µM | 5.89 µM |  | 
20 | C=CC(C)(O)CCC=C(C)C (stereo not shown) [Linalool] | 41.3 µM | 65.3 µM | 19.7 µM | 25.8 µM |  | 
21 | COC(=O)c1ccccc1 [Methyl benzoate] | 10.8 µM | 47.5 µM | 5.18 µM | 18.8 µM |  | females attracted to / preferring the volatile [3]: 70%; behavioral response of M. separata to the volatile (in words) [3]: strong positive responses; males attracted to / preferring the volatile [3]: 67%
22 | CCCCCCCCCCCCCCCCCCC [Nonadecane] | 15 µM | 49.3 µM | 7.15 µM | 19.5 µM |  | 
23 | CCCCCCCC [Octane] | 7.17 µM | 23.6 µM | 3.42 µM | 9.34 µM |  | 
24 | C=C(C)[C@H]1CC=C(C)CC1 [R-(+)-Limonene] |  |  |  |  |  | Ki ([1]; pH 5.0): 5.18 µM; IC50 ([1]; pH 5.0): 10.8 µM; Ki ([1]; pH 7.4): 15 µM; IC50 ([1]; pH 7.4): 37.9 µM
25 | CC1=CCC(=C(C)C)CC1 [Terpinolene] | 8.27 µM | 43.8 µM | 3.95 µM | 17.4 µM |  | 
26 | CCCCCCCCCCCCCC [Tetradecane] | 21.7 µM | 20.8 µM | 10.4 µM | 8.22 µM |  | 
27 | CCC/C=C/CO [Trans-2-hexen-1-ol] | 17 µM | 34.2 µM | 8.1 µM | 13.5 µM | high binding affinity | 
28 | CCC/C=C/C=O [Trans-2-hexenal] | 43.4 µM | 22.9 µM | 20.7 µM | 9.08 µM | moderate binding | 
29 | CCCCCCCCCCCCC [Tridecane] | 478 µM | 522 µM | 228 µM | 207 µM |  | 
30 | CC1=CC=C(C(C)C)CC1 [α -Terpinene] |  |  |  |  |  | Ki ([1]; pH 5.0): 8.19 µM; IC50 ([1]; pH 5.0): 17.2 µM; Ki ([1]; pH 7.4): 8.77 µM; IC50 ([1]; pH 7.4): 22.2 µM
31 | CC1=CC[C@@H](C(C)(C)O)CC1 [α -Terpineol] | 12.6 µM | 198 µM | 6.02 µM | 78.3 µM | high binding affinity | 
32 | CC(=O)/C=C/C1=C(C)CCCC1(C)C [β-Lonone] |  |  |  |  |  | Ki ([1]; pH 5.0): 2.09 µM; IC50 ([1]; pH 5.0): 4.38 µM; Ki ([1]; pH 7.4): 5.06 µM; IC50 ([1]; pH 7.4): 12.8 µM
33 | Farnesene |  |  |  |  |  | Ki ([1]; pH 5.0): 35.6 µM; IC50 ([1]; pH 5.0): 74.7 µM; Ki ([1]; pH 7.4): 21.5 µM; IC50 ([1]; pH 7.4): 54.4 µM
